# What was measured:
# Type in all cases: functional
# Aspergillus fumigatus = assay: Antimicrobial activity against Aspergillus fumigatus after 72 hrs by microbroth dilution method
# In short: (§1)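 Broth microdilution per NCCLS guidelines. Bacteria in Mueller-Hinton broth; fungi in MOPS-buffered RPMI 1640. Test compounds at 50-0.36 µg/mL, standard drugs over 32-0.0018 µg/mL. Inoculum 1-5 × 10^3 cells/mL, 35 °C in a moist chamber. A492 read at 24 h for bacteria, 48 h for C. albicans, 72 h for A. fumigatus, C. neoformans and S. schenckii, 96 h for T. mentagrophytes. MIC taken as 90% growth inhibition relative to growth control.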
# Klebsiella pneumoniae = assay: Antimicrobial activity against Klebsiella pneumoniae ATCC 27736 after 24 hrs by microbroth dilution method; details: ATCC 27736, 24 h; in short: as §1
# Staphylococcus aureus [1] = assay: Antimicrobial activity against Staphylococcus aureus ATCC 25923 after 24 hrs by microbroth dilution method; details: ATCC 25923, 24 h; in short: as §1
# Sporothrix schenckii = assay: Antimicrobial activity against Sporothrix schenckii after 72 hrs by microbroth dilution method; in short: as §1
# Pseudomonas aeruginosa = assay: Antimicrobial activity against Pseudomonas aeruginosa ATCC BAA-427 after 24 hrs by microbroth dilution method; details: ATCC BAA-427, 24 h; in short: as §1
# Escherichia coli = assay: Antimicrobial activity against Escherichia coli ATCC 9637 after 24 hrs by microbroth dilution method; details: ATCC 9637, 24 h; in short: as §1
# Staphylococcus aureus [2] = assay: Antimicrobial activity against methicillin-resistant Staphylococcus aureus after 24 hrs by microbroth dilution method
# In short: (§2)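 Microbroth dilution in Mueller Hinton broth, following NCCLS guidelines. Test compounds were run at 50-0.36 µg/mL against an initial inoculum of 1-5 × 10^3 cells/mL. Plates were incubated in a moist chamber at 35 °C, and absorbance at 492 nm was read after 24 h. MIC was taken as 90% growth inhibition relative to the growth control.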
# [3] = system: Trichophyton mentagrophytes; assay: Antimicrobial activity against Trichophyton mentagrophytes after 96 hrs by microbroth dilution method; in short: as §1
# Cryptococcus neoformans = assay: Antimicrobial activity against Cryptococcus neoformans after 72 hrs by microbroth dilution method; in short: as §1
# Candida albicans = assay: Antimicrobial activity against Candida albicans after 48 hrs by microbroth dilution method; in short: as §1
# Staphylococcus aureus [4] = assay: Antimicrobial activity against vancomycin-resistant Staphylococcus aureus after 24 hrs by microbroth dilution method; in short: as §2
SMILES,MIC (Aspergillus fumigatus) [mg/L],MIC (Klebsiella pneumoniae) [mg/L],MIC (Staphylococcus aureus [1]) [mg/L],MIC (Sporothrix schenckii) [mg/L],MIC (Pseudomonas aeruginosa) [mg/L],MIC (Escherichia coli) [mg/L],MIC (Staphylococcus aureus [2]) [mg/L],MIC [3] [mg/L],MIC (Cryptococcus neoformans) [mg/L],MIC (Candida albicans) [mg/L],MIC (Staphylococcus aureus [4]) [mg/L]
CC(C)CCO[C@@H]1C=CC(=O)[C@@H](Cn2cc(CCCN3C(=O)c4ccccc4C3=O)nn2)O1,> 50,> 50,6.25,50,> 50,> 50,25,25,50,25,25
CC(C)CCO[C@@H]1C=CC(=O)[C@@H](Cn2ccnn2)O1,> 50,> 50,25,> 50,> 50,50,> 50,> 50,50,50,> 50
CC(C)CCO[C@@H]1C=CC(=O)[C@@H](Cn2cc(CCn3cc(C4CC4)nn3)nn2)O1,> 50,> 50,25,> 50,> 50,> 50,> 50,> 50,50,50,> 50
CC(C)CCO[C@@H]1C=CC(=O)[C@@H](Cn2cc(CCn3cc(-c4ccccc4)nn3)nn2)O1,> 50,> 50,50,50,> 50,> 50,> 50,50,50,50,> 50
CC1(C)S[C@@H]2[C@H](NC(=O)[C@H](N)c3ccccc3)C(=O)N2[C@H]1C(=O)O [AMPICILLIN],,12.5,12.5,,> 50,50,0.78,,,,0.78
O=C(O)c1cn(C2CC2)c2cc(N3CCNCC3)c(F)cc2c1=O [CIPROFLOXACIN],,0.01,0.09,,0.09,,0.38,,,,0.38
Clc1ccccc1C(c1ccccc1)(c1ccccc1)n1ccnc1 [CLOTRIMAZOLE],8,,,4,,,,2,0.25,0.25,
OC(Cn1cncn1)(Cn1cncn1)c1ccc(F)cc1F [FLUCONAZOLE],> 32,,,4,,,,16,2,1,
Nc1nc(=O)[nH]cc1F [FLUCYTOSINE],> 32,,,> 32,,,,> 32,0.13,0.25,
CN[C@@H]1[C@@H](O)[C@@H](O[C@@H]2[C@@H](O)[C@H](O[C@H]3O[C@H]([C@@H](C)NC)CC[C@H]3N)[C@@H](N)C[C@H]2N)OC[C@]1(C)O [GENTAMICIN C1],,1.56,0.39,,0.39,1.56,1.56,,,,1.56
COc1cccc(OC)c1C(=O)N[C@@H]1C(=O)N2[C@@H]1SC(C)(C)[C@@H]2C(=O)O [METHICILLIN],,6.25,0.04,,> 50,50,,,,,
Clc1ccc(COC(Cn2ccnc2)c2ccc(Cl)cc2Cl)c(Cl)c1 (centres undefined) [MICONAZOLE],12.5,,,3.12,,,,0.78,12.5,25,
CN[C@H](CC(C)C)C(=O)N[C@H]1C(=O)N[C@@H](CC(N)=O)C(=O)N[C@H]2C(=O)N[C@H]3C(=O)N[C@H](C(=O)N[C@H](C(=O)O)c4cc(O)cc(O)c4-c4cc3ccc4O)[C@H](O)c3ccc(c(Cl)c3)Oc3cc2cc(c3O[C@@H]2O[C@H](CO)[C@@H](O)[C@H](O)[C@H]2O[C@H]2C[C@](C)(N)[C@H](O)[C@H](C)O2)Oc2ccc(cc2Cl)[C@H]1O [VANCOMYCIN],,12.5,12.5,,> 50,12.5,,,,,
